≈ marks a conversion by molar mass, not a printed value.
Columns and labels:
[1] = tested on: Veillonella parvula; test: Antibacterial activity against Veillonella parvula ATCC 17745 MMX 1272; format: functional
[2] = Drug distribution in Sprague-Dawley rat vaginal secretion measured at 6 hrs; format: ADME, tissue-based, Vaginal fluid; conditions: female, read-out: Ct
Outline: (§1)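 Sprague–Dawley rats were dosed with TNP-2198. Concentrations were measured in plasma (ng/mL) and in tissues or contents (ng/g) at 0.5, 2, 6, 12 and 24 h after dosing. Values below the limit of quantification are reported as BLOQ.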

[3] = Drug distribution in Sprague-Dawley rat stomach content measured at 6 hrs; format: ADME, tissue-based; conditions: read-out: Ct; outline: as §1
[4] = Drug distribution in Sprague-Dawley rat gums measured at 2 hrs; format: ADME, tissue-based, Gingiva; conditions: read-out: Ct; outline: as §1
[5] = tested on: Syrian golden hamster; test: Antibacterial activity against Clostridioides difficile UNT-103-1 infected in Syrian hamster assessed as survival at 5 mg/kg, po administered once a daily for 5 days after 18 hrs post 10 mg/kg clindamycin treatment; format: functional, Mesocricetus auratus; conditions: time 5 day
Outline: (§2)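 Male Golden Syrian hamsters (80-90 g), housed singly, were gavaged with C. difficile UNT103-1 grown in sporulation medium broth and diluted to OD600 1 in prereduced broth. […] From 18 h later, drug or vehicle was given by oral gavage once daily for 5 days. Survival was recorded through day 21.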

[6] = Drug distribution in Sprague-Dawley rat large intestine tissue measured at 2 hrs; format: ADME, tissue-based; conditions: read-out: Ct; outline: as §1
[7] = AUC in C57BL/6 mouse at 20 mg/kg, po; format: ADME, organism-based; parameters: dose 20 mg/kg, route po; conditions: in vivo
Outline: (§3)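 Plasma PK after single intravenous or oral dosing. Mice C57BL/6 at 5 mg/kg IV or 20 mg/kg PO; Sprague–Dawley rats at 10 mg/kg IV or 50 mg/kg PO; beagle dogs at 5 mg/kg IV or 25 mg/kg PO. AUC reported in ng·h/mL. Clearance from the IV arms in mL/min·kg.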

[8] = tested on: Gardnerella vaginalis; test: Resistance development in Gardnerella vaginalis MMX 5973 assessed as spontaneous resistance frequency using at 4.50 x 10^8 CFU inoculum at 1 ug/ml; format: functional; conditions: dose 1 µg/ml
Outline: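 Resistant colonies were counted at each drug concentration in two separate tests (test 1, test 2) and averaged. The spontaneous resistance frequency was taken from the mean colony count relative to the inoculum plated. Drug levels tested were 0.5, 1, 2 and 4 µg/mL, and a mutation prevention concentration (MPC) was also reported.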

[9] = tested on: Helicobacter pylori; test: Antibacterial activity against Helicobacter pylori infected in C57/BL6 mouse assessed as bacterial load in stomach at 1 mg/kg administered twice daily via oral gavage starting from 7 days post inoculation and administered for 7 days in presence of 10 mg/kg clarithromycin and 20 mg/kg amoxicillin (reference value: 5.25 log10CFU); format: functional; conditions: time 7 day
[10] = tested on: Syrian golden hamster; test: Antibacterial activity against Clostridioides difficile UNT-103-1 infected in Syrian hamster assessed as mortality at 5 mg/kg, po administered once a daily for 5 days after 18 hrs post 10 mg/kg clindamycin treatment and measured after 7 to 9 days; format: functional, Mesocricetus auratus; conditions: time 7-9 day; outline: as §2
[11] = tested on: Gardnerella vaginalis; test: Antibacterial activity against Gardnerella vaginalis ATCC 14018; format: functional
[12] = AUC in Beagle dog at 25 mg/kg, po; format: ADME, organism-based, Canis lupus familiaris; parameters: dose 25 mg/kg, route po; conditions: in vivo; outline: as §3
[13] = Drug distribution in Sprague-Dawley rat brain measured at 12 hrs; format: ADME, tissue-based; conditions: in vivo, BLD = below limit of detection; outline: as §1
[14] = Clearance in Beagle dog at 5 mg/kg, iv; format: ADME, organism-based, Canis lupus familiaris; conditions: in vivo; outline: as §3
[15] = Half life in Beagle dog at 5 mg/kg, iv; format: ADME, organism-based, Canis lupus familiaris; conditions: in vivo
Outline: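 Single-dose PK of TNP-2198 was run in C57BL/6 mice (IV 5 mg/kg; PO 20 mg/kg) and beagle dogs (IV 5 mg/kg; PO 25 mg/kg). Terminal half-life (h) was derived from plasma profiles, together with Tmax, Vdss, CL, AUC and oral bioavailability.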

[16] = Drug distribution in Sprague-Dawley rat large intestine content measured at 6 hrs; format: ADME, tissue-based; conditions: read-out: Ct; outline: as §1
[17] = Oral bioavailability in Sprague-Dawley rat at 50 mg/kg; format: ADME, organism-based; conditions: in vivo
[18] = Tmax in Sprague-Dawley rat at 50 mg/kg, po; format: ADME, organism-based; conditions: in vivo
[19] = Drug distribution in Sprague-Dawley rat vaginal secretion measured at 2 hrs; format: ADME, tissue-based, Vaginal fluid; conditions: female, read-out: Ct; outline: as §1
[20] = Drug distribution in Sprague-Dawley rat vaginal secretion measured at 12 hrs; format: ADME, tissue-based, Vaginal fluid; conditions: female, read-out: Ct; outline: as §1
[21] = tested on: Staphylococcus aureus; test: Antibacterial activity against Staphylococcus aureus ATCC 29213; format: functional
[22] = Drug distribution in Sprague-Dawley rat plasma measured at 0.5 hrs; format: ADME, cell-free; outline: as §1
[23] = tested on: Gardnerella vaginalis; test: Antibacterial activity against Gardnerella vaginalis ATCC 49145; format: functional
[24] = tested on: Clostridioides difficile; test: Antibacterial activity against rifampicin/fluoroquinolone-resistant Clostridioides difficile CB1942 harboring rpoBQ489K/gyrAD71Y/T82A mutant measured after 3 days; format: functional; conditions: CB1942, 72 h, time 3 day
[25] = Drug distribution in Sprague-Dawley rat brain measured at 6 hrs; format: ADME, tissue-based; conditions: read-out: Ct; outline: as §1
[26] = Drug distribution in Sprague-Dawley rat stomach tissue measured at 6 hrs; format: ADME, tissue-based; conditions: read-out: Ct; outline: as §1
[27] = Drug distribution in Sprague-Dawley rat gums measured at 12 hrs; format: ADME, tissue-based, Gingiva; conditions: read-out: Ct; outline: as §1
[28] = Drug distribution in Sprague-Dawley rat large intestine content measured at 0.5 hrs; format: ADME, tissue-based; conditions: read-out: Ct; outline: as §1
[29] = Drug distribution in Sprague-Dawley rat stomach tissue measured at 24 hrs; format: ADME, tissue-based; conditions: read-out: Ct; outline: as §1
[30] = Drug distribution in Sprague-Dawley rat vaginal tissue measured at 0.5 hrs; format: ADME, tissue-based, Vagina; conditions: female, read-out: Ct; outline: as §1
[31] = tested on: Clostridioides difficile; test: Antibacterial activity against fluoroquinolone-resistant Clostridioides difficile CB1939 measured after 3 days; format: functional; conditions: CB1939, 72 h, time 3 day
[32] = Half life in C57BL/6 mouse at 5 mg/kg, iv; format: ADME, organism-based; conditions: in vivo
[33] = Drug distribution in Sprague-Dawley rat stomach content measured at 2 hrs; format: ADME, tissue-based; conditions: read-out: Ct; outline: as §1
[34] = tested on: Helicobacter pylori; test: Antibacterial activity against metronidazole-resistant Helicobacter pylori CB1573 harboring rdxAR16S mutant measured after 5 days by agar dilution method; format: functional; conditions: CB1573, 120 h, time 5 day
Outline: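 Agar dilution per CLSI. Wild-type ATCC 700392 (CB1531) and its derivatives carry defined resistance determinants. Drugs, alone or in 1:1 molar mixtures, were diluted 2-fold from 100× stocks into Mueller–Hinton agar with aged (≥2 weeks) sheep blood (5% v/v). MIC read after 5 days at 35 °C under microaerobic conditions from a campylobacter gas-generating system.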

[35] = Clearance in Sprague-Dawley rat at 10 mg/kg, iv; format: ADME, organism-based; conditions: in vivo; outline: as §3
[36] = Drug distribution in Sprague-Dawley rat brain measured at 0.5 hrs; format: ADME, tissue-based; conditions: read-out: Ct; outline: as §1
[37] = Drug distribution in Sprague-Dawley rat stomach tissue measured at 0.5 hrs; format: ADME, tissue-based; conditions: read-out: Ct; outline: as §1
[38] = Drug distribution in Sprague-Dawley rat large intestine tissue measured at 6 hrs; format: ADME, tissue-based; conditions: read-out: Ct; outline: as §1
[39] = tested on: Clostridioides difficile; test: Antibacterial activity against Clostridioides difficile CB1921 ATCC BAA1382 measured after 3 days; format: functional; conditions: CB1921 ATCC BAA1382, 72 h, time 3 day
[40] = Drug distribution in Sprague-Dawley rat vaginal secretion measured at 24 hrs; format: ADME, tissue-based, Vaginal fluid; conditions: female, read-out: Ct; outline: as §1
[41] = tested on: Clostridioides difficile; test: Antibacterial activity against Clostridioides difficile ATCC 9689; format: functional
[42] = Drug distribution in Sprague-Dawley rat ascites fluid measured at 24 hrs; format: ADME, tissue-based, Ascitic fluid; conditions: in vivo, BLD = below limit of detection; outline: as §1
[43] = Drug distribution in Sprague-Dawley rat ascites fluid measured at 6 hrs; format: ADME, tissue-based, Ascitic fluid; conditions: read-out: Ct; outline: as §1
[44] = Drug distribution in Sprague-Dawley rat plasma measured at 2 hrs; format: ADME, cell-free; outline: as §1
[45] = Drug distribution in Sprague-Dawley rat vaginal tissue measured at 12 hrs; format: ADME, tissue-based, Vagina; conditions: female, read-out: Ct; outline: as §1
[46] = tested on: Peptostreptococcus sp.; test: Antibacterial activity against Peptostreptococcus magnus ATCC 14956; format: functional

For `CO[C@H]1/C=C/O[C@@]2(C)Oc3c(C)c(O)c4c(c3C2=O)C2=NC3(CCN(CCn5c([N+](=O)[O-])cnc5C)CC3)NC2=C(NC(=O)/C(C)=C\C=C\[C@H](C)[C@H](O)[C@@H](C)[C@@H](O)[C@@H](C)[C@H](OC(C)=O)[C@@H]1C)C4=O` [RIFASUTENIZOL], which MIC [1] is on record?
Its MIC is 2000 ng/mL (≈ 2120 nM).

And the concentration at 6 h [2]?
The concentration at 6 h was 6240 ng/g.

And the concentration at 6 h [3]?
The concentration at 6 h was 28800 ng/g.

And the concentration at 2 h [4]?
Its concentration at 2 h is 6040 ng/g.

What about the Activity [5] of the same compound?
Its Activity is 100%.

And the concentration at 2 h [6]?
The concentration at 2 h was 8410 ng/g.

And the AUC [7]?
Its AUC is 3040 ng·h/mL.

What about the Activity [8] of the same compound?
The Activity was <2 10^-9No_unit.

What about the Activity [9] of the same compound?
Its Activity is 1.7 log10CFU.

What about the Activity [10] of the same compound?
Its Activity is 10%.

What about the MIC [11] of the same compound?
Its MIC is 4 ng/mL (≈ 4.24 nM).

What about the AUC [12] of the same compound?
The AUC was 14800 ng·h/mL.

What about the Ct [13] of the same compound?
The Ct was “Bld”.

What about the clearance [14] of the same compound?
Its clearance is 20 mL/min/kg.

And the half-life [15]?
Its half-life is 3.9 h.

And the concentration at 6 h [16]?
The concentration at 6 h was 84300 ng/g.

What about the bioavailability [17] of the same compound?
Its bioavailability is 48%.

What about the Tmax [18] of the same compound?
Its Tmax is 1.8 h.

What about the concentration at 2 h [19] of the same compound?
The concentration at 2 h was 43700 ng/g.

What about the concentration at 12 h [20] of the same compound?
The concentration at 12 h was 366 ng/g.

What about the MIC [21] of the same compound?
Its MIC is 15 ng/mL (≈ 15.9 nM).

And the concentration at 0.5 h [22]?
Its concentration at 0.5 h is 1700 ng/mL.

What about the MIC [23] of the same compound?
Its MIC is 4 ng/mL (≈ 4.24 nM).

And the MIC [24]?
Its MIC is 60 ng/mL (≈ 63.6 nM).

What about the concentration at 6 h [25] of the same compound?
The concentration at 6 h was 156 ng/g.

What about the concentration at 6 h [26] of the same compound?
The concentration at 6 h was 10600 ng/g.

And the concentration at 12 h [27]?
Its concentration at 12 h is 115 ng/g.

What about the concentration at 0.5 h [28] of the same compound?
The concentration at 0.5 h was 1480 ng/g.

And the concentration at 24 h [29]?
The concentration at 24 h was 14.4 ng/g.

And the concentration at 0.5 h [30]?
Its concentration at 0.5 h is 2800 ng/g.

What about the MIC [31] of the same compound?
The MIC was no more than 2 ng/mL.

What about the half-life [32] of the same compound?
Its half-life is 0.8 h.

And the concentration at 2 h [33]?
Its concentration at 2 h is 1.75e+06 ng/g.

What about the MIC [34] of the same compound?
Its MIC is no more than 2 ng/mL.

What about the clearance [35] of the same compound?
The clearance was 26 mL/min/kg.

And the concentration at 0.5 h [36]?
The concentration at 0.5 h was 114 ng/g.

What about the concentration at 0.5 h [37] of the same compound?
The concentration at 0.5 h was 113000 ng/g.

What about the concentration at 6 h [38] of the same compound?
Its concentration at 6 h is 3660 ng/g.

What about the MIC [39] of the same compound?
Its MIC is no more than 2 ng/mL.

What about the concentration at 24 h [40] of the same compound?
The concentration at 24 h was 54.6 ng/g.

And the MIC [41]?
The MIC was 0.2 ng/mL (≈ 0.212 nM).

And the Ct [42]?
The Ct was “Bld”.

And the concentration at 6 h [43]?
Its concentration at 6 h is 3480 ng/g.

What about the concentration at 2 h [44] of the same compound?
The concentration at 2 h was 2640 ng/mL.

And the concentration at 12 h [45]?
Its concentration at 12 h is 35.8 ng/g.

What about the MIC [46] of the same compound?
The MIC was 0.5 ng/mL (≈ 0.53 nM).

From ChEMBL document CHEMBL5131497, “Design, Synthesis, and Characterization of TNP-2198, a Dual-Targeted Rifamycin-Nitroimidazole Conjugate with Potent Activity against Microaerophilic and Anaerobic Bacterial Pathogens” (J Med Chem, 2022)
